Experimental data taken from ChEMBL document CHEMBL1641498, “Synthesis and structure-activity relationships of novel benzoxaboroles as a new class of antimalarial agents” (Bioorg Med Chem Lett, 2011).
Converted amounts (≈) assume the structure as drawn.

Columns and labels:
HeLa = test: Cytotoxicity against human HeLa cells after 72 hrs by MTT assay; format: cell-based
In short: (§1)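 Each cell line exposed to compounds over a 12-point concentration curve in triplicate for 72 h; viability read by MTT, IC50 determined.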

[1] = Solubility of the compound in water at pH 7; format: physicochemical
Plasmodium falciparum = test: Antimalarial activity against Plasmodium falciparum W2 infected in human erythrocytes assessed as reduction of parasitemia after 48 hrs by flow cytometry; format: functional, organism-based; conditions: W2, 48 h
In short: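 Erythrocytic-stage W2 parasites cultured in human erythrocytes in RPMI-1640 with 10% human serum or 0.5% Albumax; sorbitol-synchronized to ring stage. Serial dilutions from 10 mM stocks; 2% hematocrit, 1% parasitemia, 3% O2/5% CO2/N2, 48 h.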

Jurkat = test: Cytotoxicity against human Jurkat cells after 72 hrs by MTT assay; format: cell-based; in short: as §1

Row | IC50 (Plasmodium falciparum) [µM] | SMILES | also measured
1 | 0.026 | O=C(O)CCc1cccc2c1B(O)OC2 | IC50 (HeLa): > 100 µM; solubility [1]: 750 µg/mL (≈ 3.64 mM); IC50 (Jurkat): 60.5 µM
2 | 0.62 | O=C(O)CCCc1cccc2c1B(O)OC2 | –
3 | 2.01 | O=C(O)CCCCc1cccc2c1B(O)OC2 | –
4 | 0.46 | O=C(O)COc1cccc2c1B(O)OC2 | –
5 | 0.95 | O=C(O)CNc1cccc2c1B(O)OC2 | –
6 | > 5 | CN(CC(=O)O)c1cccc2c1B(O)OC2 | –
7 | 2.72 | CC(=O)CCc1cccc2c1B(O)OC2 | –
8 | 0.32 | COC(=O)CCc1cccc2c1B(O)OC2 | –
9 | 1.3 | NC(=O)CCc1cccc2c1B(O)OC2 | –
10 | > 5 | CN(C)C(=O)CCc1cccc2c1B(O)OC2 | –
11 | 0.46 | O=C(CCc1cccc2c1B(O)OC2)NS(=O)(=O)C1CC1 | –
12 | 1.02 | N#CCCc1cccc2c1B(O)OC2 | –
13 | 0.52 | NCCCc1cccc2c1B(O)OC2 | –
14 | 0.16 | OB1OCc2cccc(CCc3nn[nH]n3)c21 | –
15 | 0.12 | O=C(O)CCc1ccc2c(c1)B(O)OC2 | –
16 | 2.89 | O=C(O)CCc1ccc2c(c1)COB2O | –
17 | > 5 | O=C(O)CCc1cccc2c1COB2O | –
18 | > 5 | O=C(O)CCc1cccc2c1B(O)OCC2 | –
19 | > 5 | CC(C)(Cc1cccc2c1B(O)OC2)C(=O)O | –
20 | > 5 | CC1(C)OB(O)c2c(CCC(=O)O)cccc21 | –
